The values that follow come from ChEMBL document CHEMBL4177554, “Ester-to-amide rearrangement of ethanolamine-derived prodrugs of sobetirome with increased blood-brain barrier penetration” (Bioorg Med Chem, 2017).

Data set [1] in a line: Ratio of drug level in C57Bl/6 mouse brain to serum assessed as sobetirome level at 1.5 umol/kg, ip after 1 hr by LC-MS/MS analysis. In kind it is ADME, organism-based. The procedure, abridged: (§1)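 Single i.p. dose of 1.5 μmol/kg in 50% DMSO/saline to male C57Bl/6 mice (8–10 wk), n = 3. Agents were given as amide-rearranged isomers where rearrangement occurs. Whole brain and blood were taken at 1 h. Sobetirome was measured by LC-MS/MS with d6-sobetirome internal standard, and the brain/serum ratio was calculated. Values are mean with SEM.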

Data set [2] is described as follows: Prodrug activation in C57Bl/6 mouse brain assessed as sobetirome level at 1.5 umol/kg, ip after 1 hr by LC-MS/MS analysis. The data set is classed as organism-based. Particulars: in vivo. The procedure, abridged: as §1
For data set [3], the system named is Mus musculus. In words: Upregulation of Hr expression levels in ip dosed mouse brain for 7 days measured after 2 hrs post last dose by […] green dye-based qPCR analysis. The data set is classed as functional. The procedure, abridged: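 Mice, n = 3 per dose, received six i.p. doses in 1:1 saline/DMSO. Brains were collected 2 h post-injection. RNA was extracted with Trizol and a column kit with DNase treatment, and cDNA was diluted two-fold. Hairless was measured by qPCR, normalized to GAPDH, by comparative CT. ED50 ± SEM came from a sigmoidal dose–response fit. Run in triplicate.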

The nature of data set [4]: AUC (0 to t) in C57Bl/6 mouse serum at 1.5 umol/kg, ip by LC-MS/MS analysis. To be noted: in vivo. The data set is classed as ADME, organism-based. The method, boiled down:
(§2)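 Male C57Bl/6 mice (8–10 wk) given a single i.p. dose of 1.5 μmol/kg in 50% DMSO/saline. Three mice per time point were killed at 0.25, 0.5, 1, 2, 4 and 8 h. Brain, liver, heart and kidney were homogenized with d6-sobetirome internal standard and acetonitrile-extracted, as was serum. Sobetirome was quantified by negative-ESI LC-MS/MS on C18. AUC0→t was computed over 8 h.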

Data set [5] can be described thus: Elimination half life in C57Bl/6 mouse at 3.05 umol/kg, iv by LC-MS/MS analysis. The data set is classed as ADME, organism-based. Particulars: in vivo, read-out: beta t1/2 (converted). The method, boiled down:
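C57Bl/6 mice, n = 3 per cohort, dosed i.v. by tail vein at 3.05 μmol/kg or by oral gavage at 30.5 μmol/kg in 50% DMSO/saline. Serial serum samples were taken (i.v.: 5 min–8 h; p.o.: 10 min–8 h). Prodrug and sobetirome were quantified by LC-MS/MS. %F = (AUCp.o./AUCi.v.)·(dosei.v./dosep.o.)·100. t½ came from the log-concentration slope of the last five i.v. time points.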

The nature of data set [6]: AUC (0 to t) in C57Bl/6 mouse kidney at 1.5 umol/kg, ip by LC-MS/MS analysis. The data set is classed as ADME, organism-based. To be noted: in vivo. The method, boiled down: as §2
Data set [7] in a line: Drug uptake in C57Bl/6 mouse brain at 1.5 umol/kg, ip after 1 hr by LC-MS/MS analysis. In kind it is ADME, organism-based. To be noted: read-out: Drug uptake. The procedure, abridged: as §1
Data set [8] in a line: AUC (0 to t) in C57Bl/6 mouse heart at 1.5 umol/kg, ip by LC-MS/MS analysis. In kind it is ADME, organism-based. To be noted: in vivo. The method, boiled down: as §2
The nature of data set [9]: AUC (0 to t) in C57Bl/6 mouse brain at 1.5 umol/kg, ip by LC-MS/MS analysis. In kind it is ADME, organism-based. Particulars: in vivo. The procedure, abridged:
as §2

A short description of data set [10]: AUC (0 to t) in C57Bl/6 mouse liver at 1.5 umol/kg, ip by LC-MS/MS analysis. In kind it is ADME, organism-based. To be noted: in vivo. The procedure, abridged: as §2
Data set [11] is described as follows: Ratio of drug level in C57Bl/6 mouse brain to serum at 1.5 umol/kg, ip after 1 hr by LC-MS/MS analysis. In kind it is ADME, organism-based. The procedure, abridged:
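Male C57Bl/6 mice, 8–10 weeks old, given one i.p. dose of 1.5 μmol/kg in 50% DMSO/saline. Whole brain and blood taken 1 h later; serum obtained from blood clotted on ice ≥30 min and spun at 7,500 × g for 15 min. d6-sobetirome internal standard added, acetonitrile extraction, sobetirome quantified by negative-ESI LC-MS/MS. Mean of n = 3 mice, SEM.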

Data set [12] deals with Mus musculus. In words: Oral bioavailability in C57Bl/6 mouse at 30.5 umol/kg administered via oral gavage by LC-MS/MS analysis. To be noted: in vivo.
The nature of data set [13]: Ratio of AUC (0 to t) in C57Bl/6 mouse brain to serum at 1.5 umol/kg, ip by LC-MS/MS analysis. In kind it is ADME, organism-based. To be noted: read-out: Ratio AUC. The method, boiled down: as §2
A short description of data set [14]: AUC (0 to t) in C57Bl/6 mouse serum assessed as sobetirome level at 1.5 umol/kg, ip by LC-MS/MS analysis. To be noted: in vivo. The data set is classed as ADME, organism-based. The procedure, abridged:
as §2

Data set [15] can be described thus: AUC (0 to t) in C57Bl/6 mouse liver assessed as sobetirome level at 1.5 umol/kg, ip by LC-MS/MS analysis. Particulars: in vivo. In kind it is ADME, organism-based. The method, boiled down:
as §2

Data set [16] has as its system Mus musculus. In words: Total oral bioavailability in C57Bl/6 mouse assessed as sobetirome level at 30.5 umol/kg administered via oral gavage by LC-MS/MS analysis. To be noted: in vivo.
A short description of data set [17]: AUC (0 to t) in C57Bl/6 mouse kidney assessed as sobetirome level at 1.5 umol/kg, ip by LC-MS/MS analysis. To be noted: in vivo. The data set is classed as ADME, organism-based. The procedure, abridged:
as §2

A short description of data set [18]: AUC (0 to t) in C57Bl/6 mouse heart assessed as sobetirome level at 1.5 umol/kg, ip by LC-MS/MS analysis. The data set is classed as ADME, organism-based. To be noted: in vivo. The procedure, abridged:
as §2

The nature of data set [19]: AUC (0 to t) in C57Bl/6 mouse brain assessed as sobetirome level at 1.5 umol/kg, ip by LC-MS/MS analysis. The data set is classed as ADME, organism-based. To be noted: in vivo. The procedure, abridged: as §2

`Cc1cc(OCC(=O)O[C@H](C)CN)cc(C)c1Cc1ccc(O)c(C(C)C)c1`: the Ratio in [1] is given as 0.19. Further, the Activity in data set [2] was 8.12 ng/g.
In the same order, the values of `Cc1cc(OCC(=O)OC(C)CN)cc(C)c1Cc1ccc(O)c(C(C)C)c1` (configuration not stated) are 0.21 and 5.92 ng/g.
`Cc1cc(OCC(=O)OC(CN)C(C)C)cc(C)c1Cc1ccc(O)c(C(C)C)c1` (configuration not stated): in data set [1], the Ratio is given as 0.045. Further, the Activity in [2] is reported as 3.38 ng/g.
The ED50 is the dose at which the effect has come halfway, by size or by number of responders. Low values mean greater potency, high ones weaker potency. With `Cc1cc(OCC(=O)O)cc(C)c1Cc1ccc(O)c(C(C)C)c1` [SOBETIROME], the Activity entry in the data set with Mus musculus [3] was “Dose-dependent effect”. For the same compound, the ED50 in the data set on Mus musculus [3] stood at 1.8 µmol/kg. Moreover, the AUCt in [4] was determined as 472.6 ng·h/g; in [6], 686.8 ng·h/g; in [8], 180.3 ng·h/g; in [9], 9.9 ng·h/g; in data set [10], 2235 ng·h/g. Further, the half-life in data set [5] is 7.12 h. The concentration at 1 h in data set [7] came to 2.32 ng/g. In data set [11], the Kp at 1 h worked out at 0.037. Also, in the data set with Mus musculus [12], the F worked out at 92%. The Kp in [13] was determined as 0.02.
For `CNCC(C)OC(=O)COc1cc(C)c(Cc2ccc(O)c(C(C)C)c2)c(C)c1` (configuration not stated), the Ratio in data set [1] amounted to 0.23. The Activity in [2] came to 5.12 ng/g.
In the same order, the values of `Cc1cc(OCC(=O)OCCN)cc(C)c1Cc1ccc(O)c(C(C)C)c1` are 0.066 and 4.92 ng/g.
As for `Cc1cc(OCC(=O)OC(C)(C)CN)cc(C)c1Cc1ccc(O)c(C(C)C)c1`, the Ratio in [1] is 1.22. Besides, the Activity in data set [2] was determined as 0.4 ng/g.
For `Cc1cc(OCC(=O)OC(C)CCN)cc(C)c1Cc1ccc(O)c(C(C)C)c1` (configuration not stated) the same measures were 0.33 and 4.46 ng/g.
In the same order, the values of `Cc1cc(OCC(=O)OC(C)CNC(C)C)cc(C)c1Cc1ccc(O)c(C(C)C)c1` (configuration not stated) are 0.23 and 0.48 ng/g.
In the case of `Cc1cc(OCC(=O)NC[C@H](C)O)cc(C)c1Cc1ccc(O)c(C(C)C)c1`, in data set [2], the Drug metabolism result was “Metabolite_Detected”.
Take `Cc1cc(OCC(=O)OC2(C(F)(F)F)CNC2)cc(C)c1Cc1ccc(O)c(C(C)C)c1`: in data set [1], the Ratio was determined as 0.13. Also, in [2], the Activity worked out at 5.14 ng/g.
For `CNCC(OC(=O)COc1cc(C)c(Cc2ccc(O)c(C(C)C)c2)c(C)c1)C(C)C` (configuration not stated) the same measures were 0.024 and 1.79 ng/g.
For the compound `CNCCOC(=O)COc1cc(C)c(Cc2ccc(O)c(C(C)C)c2)c(C)c1`, the Ratio in data set [1] is reported as 0.21. In data set [2], the Activity was 6.33 ng/g.
In the same order, the values of `Cc1cc(OCC(=O)OC(CN)C(F)(F)F)cc(C)c1Cc1ccc(O)c(C(C)C)c1` (configuration not stated) are 0.2 and 5.23 ng/g.
For `CCC(CN)OC(=O)COc1cc(C)c(Cc2ccc(O)c(C(C)C)c2)c(C)c1` (configuration not stated) the same measures were 0.41 and 4.26 ng/g.
In the case of `Cc1cc(OCC(=O)O[C@@H](C)CN)cc(C)c1Cc1ccc(O)c(C(C)C)c1`, the results for the Activity entry (in the data set with Mus musculus [3]; in [2]) were “Dose-dependent effect” and 8.26 ng/g, respectively. Further, in the data set on Mus musculus [3], the ED50 is 1 µmol/kg. For the same compound, the half-life in data set [5] is 6.96 h. The Ratio in data set [1] is 0.47. The AUCt in data set [14] amounted to 136.5 ng·h/g; in data set [15], 1017 ng·h/g; in data set [17], 283.8 ng·h/g; in data set [18], 57.2 ng·h/g; in data set [19], 17.2 ng·h/g. In addition, the F with Mus musculus [16] was determined as 56%; in the data set with Mus musculus [12], 36%. In addition, the Kp in data set [13] was found to be 0.13.
